Bioassay records: PubChem, Johns Hopkins Ion Channel Center
The list is not random: actives were taken first. Their share in the collection is about 3.5%.
MrgX1 PAM = positive allosteric modulators of MrgX1, primary screen, HEK293 cells, Fluo-4 calcium flux. 0.63% of 310,000 active. B-score at 10 µM. FDSS; active compounds read high. Mas-related G-protein coupled receptor member X1 (Homo sapiens), Q96LB2;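 active = plate-corrected calcium response at least 3 library SD above typical, normal starting fluorescence, not activating the receptor alone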;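 note: compound read alongside a low EC10 to EC30 dose of BAM8-22 agonist; peak minus trough fluorescence over baseline measured at the second addition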
Target sequence (Q96LB2 whole entry, looked up): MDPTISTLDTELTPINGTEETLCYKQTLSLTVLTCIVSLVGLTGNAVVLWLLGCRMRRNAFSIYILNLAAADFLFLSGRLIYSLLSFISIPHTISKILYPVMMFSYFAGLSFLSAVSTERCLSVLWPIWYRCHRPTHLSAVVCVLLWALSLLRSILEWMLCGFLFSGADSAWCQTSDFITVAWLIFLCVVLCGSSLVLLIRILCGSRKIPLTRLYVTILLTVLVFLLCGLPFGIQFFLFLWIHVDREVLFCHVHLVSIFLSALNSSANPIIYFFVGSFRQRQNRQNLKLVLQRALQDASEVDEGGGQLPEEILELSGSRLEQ
RGS4 inh = RGS4 inhibitors, primary screen, cell-based, HEK293 M3R inducible RGS4, calcium flux; B-score at 10 µM; 0.45% of 310,000 active; Regulator of G-protein signaling 4 (Homo sapiens), P49798; Fluo-4 calcium flux; active compounds read high; triggered by carbachol at its EC20; AID 463165, 2010;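 active = B-score, a plate-corrected calcium signal, over three deviations above library mean, with baseline fluorescence within five deviations of library mean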;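 note: RGS4 expression induced by doxycycline in cells with stable M3 receptor; B-score is computed from the integrated fluorescence ratio over baseline after carbachol; higher B-score means a larger calcium signal and so more RGS4 inhibition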
Target sequence (P49798 whole entry, looked up): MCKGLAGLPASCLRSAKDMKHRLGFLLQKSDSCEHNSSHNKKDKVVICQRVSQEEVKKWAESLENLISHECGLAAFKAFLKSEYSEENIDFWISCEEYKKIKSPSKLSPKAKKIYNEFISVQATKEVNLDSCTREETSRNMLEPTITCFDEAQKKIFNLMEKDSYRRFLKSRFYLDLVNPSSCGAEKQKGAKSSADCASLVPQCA
MrgX1 ag = agonists of human MrgX1 receptor, primary screen, HEK293 cells, Fluo-4 calcium flux. Mas-related G-protein coupled receptor member X1 (Homo sapiens), Q96LB2. Fluo-4 calcium fluorescence, agonist mode; active compounds read high. B-score at 10 µM. 0.44% of 310,000 active. AID 588627, 2011;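 active = calcium response B-score plate-corrected fluorescence ratio at least 3 library SD, with starting fluorescence B-score inside 5 SD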
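Test system: Stable human MrgX1 HEK293 cell line | Schedule: Overnight plating before 1 h dye loading | Read-out basis: Baseline-normalised fluorescence change ratio, B-scored | Detection: Kinetic calcium dye fluorescence, Fluo-4 NW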
RGS4 pot = RGS4 potentiators or activators, primary screen, cell-based, HEK293 M3R inducible RGS4, calcium flux | 0.92% of 310,000 active | carbachol calcium flux Fluo4; active compounds read low | B-score at 10 µM;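 active = B-score of the integrated calcium signal more than 4 SD below the library mean, with starting fluorescence not abnormally high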;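 note: negative B-score means reduced calcium response which marks RGS4 activation or potentiation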
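System: HEK293 FlpIn-TREx cells, stable M3R, doxycycline-inducible RGS4. Timing: overnight RGS4 induction, 30 min dye load 37 °C, 20 min compound RT. Also added: carbachol, ECmax concentration. Measured by: Fluo4 fluorescence kinetic imaging of calcium. Evaluation: integrated calcium ratio converted to B score.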
MrgX1 antag = antagonists of human MrgX1 receptor, primary screen, HEK293 cells, Fluo-4 calcium flux; Mas-related G-protein coupled receptor member X1 (Homo sapiens), Q96LB2; 1.3% of 310,000 active; AID 588676, 2011; BAM8-22 antagonism; active compounds read low; B-score at 10 µM;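 active = calcium-response B-score plate-corrected more than 3 library SD below zero, starting fluorescence within 5 deviations, no agonist response on first addition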;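 note: peak minus trough fluorescence over baseline after final BAM8-22 challenge near maximal dose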
MrgX1 antag conf = MrgX1 receptor antagonists, duplicate retest, confirmation, HEK293 cells, Fluo-4 calcium flux; 19% of 2,300 active; BAM8-22 calcium flux; active compounds read low; AID 602420, 2012; shares compounds with MrgX1 antag; remaining BAM8-22 calcium response % of control (active compounds read low), % at 10 µM;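 active = remaining agonist calcium response no higher than 100% minus 3 SD of agonist-only control wells, with starting fluorescence near control levels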;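 note: agonist BAM8-22 given at a near maximal EC90 to ECmax level; peak minus minimum fluorescence divided by baseline after agonist addition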
HEK293 Ca flux = nonspecific calcium signal in parental HEK293, confirmation, counter-screen for MrgX1 antagonist project, parental HEK293 cells, Fluo-4 calcium flux | AID 624111, 2012 | fluorescence ratio F(max-min)/F0 at 10 µM | 2% of 4,000 active | shares compounds with MrgX1 antag | Fluo-4 calcium fluorescence, FDSS;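 active = duplicate-averaged calcium fluorescence ratio at least three times the standard deviation of buffer wells, a nonspecific response in parental cells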
HEK293 Ca counter = calcium response in parental HEK293 cells, primary screen, counter-screen for MrgX1 allosteric activator project, cell-based, Fluo-4 calcium flux, duplicate | AID 624114, 2012 | fluorescence ratio F(max-min)/F0 at 10 µM | shares compounds with MrgX1 antag | 0.4% of 4,000 active | Fluo-4 fluorescence ratio; active compounds read high;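 active = calcium fluorescence ratio, averaged over duplicates, at least 3 SD of the buffer-well ratio, meaning a nonspecific response in receptor-free cells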;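 note: untransfected parental HEK293 lacking MrgX1 used as counterscreen for MrgX1 allosteric activators; fluorescence change taken during the second addition on a kinetic imager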
HEK293 Ca cntr2 = calcium response in parental HEK293 cells, primary screen, counter-screen for MrgX1 agonist project, cell-based, Fluo-4 calcium flux, duplicate, agonist mode; shares compounds with MrgX1 antag; fluorescence ratio F(max-min)/F0 at 10 µM; Fluo-4 calcium fluorescence (FDSS); active compounds read high; 8.7% of 4,000 active;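 active = calcium fluorescence ratio at least three times the spread of buffer wells, meaning a non-specific response in parental cells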
* hit, by the source's call; i = inactive; · = no result given.

SMILES | MrgX1 PAM | RGS4 inh | MrgX1 ag | RGS4 pot | MrgX1 antag | MrgX1 antag conf | HEK293 Ca flux | HEK293 Ca counter | HEK293 Ca cntr2
COc1cccc(NC(=S)N2CCN(S(=O)(=O)c3ccccc3)CC2)c1 | i | i | i | i | i | · | · | · | ·
CCOc1ccc(C(=O)CCN2CCCCC2)cc1 | i | i | i | i | i | · | · | · | ·
CC(=O)c1c(C)[nH]c(C(=O)Nc2nc(-c3ccc(-c4ccccc4)cc3)cs2)c1C | i | i | i | i | -12* | 52%* | i | i | i
CCc1ccc(C(=O)COC(=O)CNC(=O)c2cccs2)cc1 | i | i | i | i | -6.2* | i | i | i | i
CCCCNC(=O)Cn1cnc2sc(C)c(S(=O)(=O)N3CCN(c4ccccc4OC)CC3)c2c1=O | i | i | i | i | i | · | · | · | ·
COC(=O)/C=C/c1ccc(OC(=O)c2ccncc2)cc1 | i | i | i | i | i | · | · | · | ·
CSc1nc2ccc3nc(NC(=O)c4ccccc4)sc3c2s1 | i | i | i | i | -7.4* | i | i | i | i
CCOC(=O)c1cnc(SC)nc1Oc1cccc(NS(=O)(=O)c2ccc(F)cc2)c1 | i | i | i | i | -6.8* | i | i | i | i
CCOc1cc(/C=C2\C(=N)N3N=C(S(=O)(=O)CC)SC3=NC2=O)ccc1OC(=O)c1ccco1 | i | i | i | i | i | · | · | · | ·
COC(=O)CNC(=O)CNC(=O)Nc1ccccc1 | i | i | i | i | -8.1* | 83%* | i | i | i
Cc1ccc(Nc2nc(C(=O)N3CCC(C(=O)N4CCN(C)CC4)CC3)cs2)cc1 | i | i | i | i | -8.2* | i | i | i | i
CCC1(O)CC(C(=O)OC)=NN1C(=O)c1ccccc1 (stereo not drawn) | i | i | i | i | i | · | · | · | ·
Nc1nonc1-c1noc(CCCN2C(=O)c3ccccc3C2=O)n1 | i | i | i | i | -6.6* | i | i | i | i
CC(Oc1ccc([N+](=O)[O-])cc1)C(=O)NCC1CCCO1 (stereo not drawn) | i | i | i | i | i | · | · | · | ·
CCOc1c2ccoc2nc2c(OC)c(OC)ccc12 | i | i | i | i | -5.7* | i | i | i | i
Cc1cc(C(=O)CCC(=O)NCc2ccccc2F)c(C)s1 | i | i | i | i | i | · | · | · | ·
Cc1nnnn1-c1ccc(CC(=O)O)cc1 | i | i | i | i | -7.1* | i | i | i | i
Cc1nn(-c2ccccc2)c(C)c1C(=O)NNC(=O)C(F)(F)F | i | i | i | i | i | · | · | · | ·
CCOc1ccc(N2C(=O)CC(Sc3n[nH]c(-c4ccccc4)n3)C2=O)cc1 (stereo not drawn) | i | i | i | i | -5* | i | i | i | i
CCc1cc(=O)n2c([nH]c3ccccc32)c1C#N | i | i | i | i | i | · | · | · | ·
Cc1nc2n(n1)C(c1ccccc1)C1=C(CC(c3ccco3)CC1=O)N2 (stereo not drawn) | i | i | i | i | -7.9* | i | i | i | i
Cc1cc(N2CCOCC2)nc(-c2ccc([N+](=O)[O-])cc2)n1 | i | i | i | i | i | · | · | · | ·
Cn1c(SCc2ccc(C#N)cc2)nnc1-c1cccc(Cl)c1 | i | i | i | i | -4.7* | i | i | i | i
O=C(NCCCN1CCOCC1)c1cccs1 | i | · | i | · | -8.8* | 79%* | i | i | i
CCN(c1ccccc1)c1cc(C)nc2ncnn12 | i | i | i | i | -6.6* | i | i | i | i
SMILES | MrgX1 PAM | RGS4 inh | MrgX1 ag | RGS4 pot | MrgX1 antag | MrgX1 antag conf | HEK293 Ca flux | HEK293 Ca counter | HEK293 Ca cntr2
CCOC(=O)C(C)Sc1nc(=O)n2ccccc2n1 (stereo not drawn) | i | i | i | i | -5.1* | i | i | i | i
COc1ccccc1/C=C/c1onc(C)c1S(=O)(=O)N1CCC(C(=O)NC(C)C)CC1 | i | i | i | i | -5.5* | i | i | i | i
Cc1csc(Sc2ccc([N+](=O)[O-])cc2C(=O)OCC(=O)NC(=O)NC(C)(C)C)n1 | i | i | i | i | i | · | · | · | ·
C/C(=N\NC(=O)C1CC1)c1ccc(Cl)c(Cl)c1 | i | i | i | i | i | · | · | · | ·
Cc1ccc(-c2nnc(Oc3cccc(C)c3)c3ccccc23)cc1 | i | i | i | i | i | · | · | · | ·
CC(=Nc1ccccc1C)C1=C(O)CSC1=O | i | i | i | i | -5.4* | i | i | i | i
CSc1ncccc1C(=O)N1CCCC(Nc2ccc(C)c(C)c2)C1 (stereo not drawn) | i | i | i | i | i | · | · | · | ·
Cc1cc(C)cc(-c2nnc(SCC(=O)N3CCN(C(=O)c4ccco4)CC3)o2)c1 | i | i | i | i | -6.3* | i | i | i | i
CCOC(=O)Cc1csc(SC(C)C(=O)NC2CCCCC2C)n1 (stereo not drawn) | i | i | i | i | -5.3* | 85%* | i | i | i
Cn1c(CN2CCCCC2)nc2cc(NC(=O)c3ccc(Cl)cc3)ccc21 | i | i | i | i | i | · | · | · | ·
COc1ccc(-c2csc(NC(=O)c3ccccc3Br)c2C(=O)O)cc1 | i | i | i | i | i | · | · | · | ·
O=C(Nc1nc(-c2cccc([N+](=O)[O-])c2)cs1)C(c1ccccc1)c1ccccc1 | i | i | i | i | i | · | · | · | ·
